Source: ChEMBL document CHEMBL4330069, “Boosting the efficacy of anti-MRSA β-lactam antibiotics via an easily accessible, non-cytotoxic and orally bioavailable FtsZ inhibitor” (Eur J Med Chem, 2019)
Values after ≈ are worked out from the molar mass of the structure shown.

Key:
Type in all cases: functional
Staphylococcus aureus [1] = assay: Antibacterial activity against multidrug-resistant Staphylococcus aureus ATCC 43300 infected in BALB/C mouse assessed as mouse survival at 50 mg/kg, ip bid measured on day 4 post infection (reference value: 50%)
Staphylococcus aureus [2] = assay: Antibacterial activity against multidrug-resistant Staphylococcus aureus isolate 256 by broth microdilution assay
How it was run: (§1)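 Broth microdilution MIC per CLSI guidelines against clinical MRSA isolates, for β-lactams and test compound alone and in combination. Compounds were dissolved in DMSO. Growth was read by eye, in duplicate. FIC index = FIC(compound) + FIC(drug); synergy defined as FIC index ≤0.5.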

Staphylococcus aureus [3] = assay: Antibacterial activity against multidrug-resistant Staphylococcus aureus isolate 1749 by broth microdilution assay; how it was run: as §1
Staphylococcus aureus [4] = assay: Antibacterial activity against multidrug-resistant Staphylococcus aureus isolate 2224 by broth microdilution assay; how it was run: as §1
Staphylococcus aureus [5] = assay: Antibacterial activity against multidrug-resistant Staphylococcus aureus isolate 1449 by broth microdilution assay; how it was run: as §1
Staphylococcus aureus [6] = assay: Synergistic antibacterial activity against multidrug-resistant Staphylococcus aureus isolate 2895 in presence of amoxicillin by broth microdilution assay
How it was run: (§2)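 CLSI broth microdilution on clinical MRSA isolates. MICs were measured for the β-lactam alone, the test agent alone and the two combined. Compounds were dissolved in DMSO, and growth inhibition was scored by eye. FIC index is the sum, over both agents, of MIC in combination divided by MIC alone. An FIC index ≤0.5 was taken as synergy.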

Staphylococcus aureus [7] = assay: Synergistic antibacterial activity against multidrug-resistant Staphylococcus aureus isolate 1402 in presence of amoxicillin by broth microdilution assay
How it was run: (§3)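 Clinical MRSA isolate panel; compound and β-lactam tested alone and in combination by CLSI broth microdilution, compounds dissolved in DMSO, growth inhibition scored by eye, run in duplicate. FIC index = FIC(compound) + FIC(drug), each the MIC in combination divided by the MIC alone; an index ≤ 0.5 was called synergy.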

Staphylococcus aureus [8] = assay: Synergistic antibacterial activity against multidrug-resistant Staphylococcus aureus isolate 1449 in presence of amoxicillin by broth microdilution assay; how it was run: as §3
Staphylococcus aureus [9] = assay: Synergistic antibacterial activity against multidrug-resistant Staphylococcus aureus isolate 2490 in presence of cloxacillin by broth microdilution assay; how it was run: as §3
Staphylococcus aureus [10] = assay: Synergistic antibacterial activity against multidrug-resistant Staphylococcus aureus isolate 417 in presence of cloxacillin by broth microdilution assay
Staphylococcus aureus [11] = assay: Synergistic antibacterial activity against multidrug-resistant Staphylococcus aureus isolate 2901 in presence of cloxacillin by broth microdilution assay; how it was run: as §2
Staphylococcus aureus [12] = assay: Synergistic antibacterial activity against multidrug-resistant Staphylococcus aureus isolate 3411 in presence of cloxacillin by broth microdilution assay
Staphylococcus aureus [13] = assay: Synergistic antibacterial activity against multidrug-resistant Staphylococcus aureus isolate 2895 in presence of cloxacillin by broth microdilution assay; how it was run: as §2
Staphylococcus aureus [14] = assay: Synergistic antibacterial activity against multidrug-resistant Staphylococcus aureus isolate 2728 in presence of cloxacillin by broth microdilution assay; how it was run: as §2
Staphylococcus aureus [15] = assay: Synergistic antibacterial activity against multidrug-resistant Staphylococcus aureus isolate 2516 in presence of cefuroxime by broth microdilution assay; how it was run: as §2
Staphylococcus aureus [16] = assay: Synergistic antibacterial activity against multidrug-resistant Staphylococcus aureus isolate 3267 in presence of cefuroxime by broth microdilution assay; how it was run: as §2
Staphylococcus aureus [17] = assay: Synergistic antibacterial activity against multidrug-resistant Staphylococcus aureus isolate 2901 in presence of meropenem by broth microdilution assay; how it was run: as §2
Staphylococcus aureus [18] = assay: Synergistic antibacterial activity against multidrug-resistant Staphylococcus aureus isolate 2895 in presence of meropenem by broth microdilution assay; how it was run: as §2
Staphylococcus aureus [19] = assay: Synergistic antibacterial activity against multidrug-resistant Staphylococcus aureus isolate 1749 in presence of meropenem by broth microdilution assay; how it was run: as §3
Staphylococcus aureus [20] = assay: Synergistic antibacterial activity against multidrug-resistant Staphylococcus aureus isolate 3580 in presence of meropenem by broth microdilution assay
Staphylococcus aureus [21] = assay: Synergistic antibacterial activity against multidrug-resistant Staphylococcus aureus isolate 254 assessed as fractional Inhibitory concentration index in presence of amoxicillin by broth microdilution assay
Staphylococcus aureus [22] = assay: Synergistic antibacterial activity against multidrug-resistant Staphylococcus aureus isolate 417 assessed as fractional Inhibitory concentration index in presence of amoxicillin by broth microdilution assay
Staphylococcus aureus [23] = assay: Synergistic antibacterial activity against multidrug-resistant Staphylococcus aureus isolate 2901 assessed as fractional Inhibitory concentration index in presence of amoxicillin by broth microdilution assay
Staphylococcus aureus [24] = assay: Synergistic antibacterial activity against multidrug-resistant Staphylococcus aureus isolate 3267 assessed as fractional Inhibitory concentration index in presence of amoxicillin by broth microdilution assay
Staphylococcus aureus [25] = assay: Synergistic antibacterial activity against multidrug-resistant Staphylococcus aureus isolate 200 assessed as fractional Inhibitory concentration index in presence of amoxicillin by broth microdilution assay
How it was run: (§4)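 CLSI broth microdilution run on clinical MRSA isolates with each β-lactam alone, the test agent alone, and the two combined; agents dissolved in DMSO. Growth inhibition was read by eye. FIC index = FIC(compound) + FIC(β-lactam), where each FIC is the MIC in combination divided by the MIC alone. An index ≤0.5 was taken as synergy.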

Staphylococcus aureus [26] = assay: Synergistic antibacterial activity against multidrug-resistant Staphylococcus aureus isolate 3589 assessed as fractional Inhibitory concentration index in presence of methicillin by broth microdilution assay
Staphylococcus aureus [27] = assay: Synergistic antibacterial activity against multidrug-resistant Staphylococcus aureus isolate 3332 assessed as fractional Inhibitory concentration index in presence of methicillin by broth microdilution assay
Staphylococcus aureus [28] = assay: Synergistic antibacterial activity against multidrug-resistant Staphylococcus aureus isolate 200 assessed as fractional Inhibitory concentration index in presence of methicillin by broth microdilution assay
Staphylococcus aureus [29] = assay: Synergistic antibacterial activity against multidrug-resistant Staphylococcus aureus isolate 2490 assessed as fractional Inhibitory concentration index in presence of cloxacillin by broth microdilution assay; how it was run: as §4
Staphylococcus aureus [30] = assay: Synergistic antibacterial activity against multidrug-resistant Staphylococcus aureus isolate 231 assessed as fractional Inhibitory concentration index in presence of cloxacillin by broth microdilution assay; how it was run: as §4
Staphylococcus aureus [31] = assay: Synergistic antibacterial activity against multidrug-resistant Staphylococcus aureus isolate 1344 assessed as fractional Inhibitory concentration index in presence of cloxacillin by broth microdilution assay; how it was run: as §4
Staphylococcus aureus [32] = assay: Synergistic antibacterial activity against multidrug-resistant Staphylococcus aureus isolate 2728 assessed as fractional Inhibitory concentration index in presence of cloxacillin by broth microdilution assay
Staphylococcus aureus [33] = assay: Synergistic antibacterial activity against multidrug-resistant Staphylococcus aureus isolate 2516 assessed as fractional Inhibitory concentration index in presence of cefuroxime by broth microdilution assay; how it was run: as §4
Staphylococcus aureus [34] = assay: Synergistic antibacterial activity against multidrug-resistant Staphylococcus aureus isolate 1749 assessed as fractional Inhibitory concentration index in presence of cefuroxime by broth microdilution assay; how it was run: as §4
Staphylococcus aureus [35] = assay: Synergistic antibacterial activity against multidrug-resistant Staphylococcus aureus isolate 254 assessed as fractional Inhibitory concentration index in presence of meropenem by broth microdilution assay
Staphylococcus aureus [36] = assay: Synergistic antibacterial activity against multidrug-resistant Staphylococcus aureus isolate 3589 assessed as fractional Inhibitory concentration index in presence of meropenem by broth microdilution assay
Staphylococcus aureus [37] = assay: Synergistic antibacterial activity against multidrug-resistant Staphylococcus aureus isolate 2224 assessed as fractional Inhibitory concentration index in presence of meropenem by broth microdilution assay; how it was run: as §4
Staphylococcus aureus [38] = assay: Synergistic antibacterial activity against multidrug-resistant Staphylococcus aureus isolate 3580 assessed as fractional Inhibitory concentration index in presence of meropenem by broth microdilution assay

CCCCCCCCCNc1ccc(F)c(C(N)=O)c1F
Activity (Staphylococcus aureus [1]): 40%
MIC (Staphylococcus aureus [2]): 1020 µg/mL (≈ 3430 µM)
MIC (Staphylococcus aureus [3]): 2 µg/mL (≈ 6.7 µM)
MIC (Staphylococcus aureus [4]): 1020 µg/mL (≈ 3430 µM)
MIC (Staphylococcus aureus [5]): 4 µg/mL (≈ 13.4 µM)
MIC (Staphylococcus aureus [6]): 16 µg/mL
MIC (Staphylococcus aureus [7]): 4 µg/mL
MIC (Staphylococcus aureus [8]): 0.5 µg/mL
MIC (Staphylococcus aureus [9]): 1 µg/mL
MIC (Staphylococcus aureus [10]): 2 µg/mL
MIC (Staphylococcus aureus [11]): 0.5 µg/mL
MIC (Staphylococcus aureus [12]): 1 µg/mL
MIC (Staphylococcus aureus [13]): 2 µg/mL
MIC (Staphylococcus aureus [14]): 1 µg/mL
MIC (Staphylococcus aureus [15]): 2 µg/mL
MIC (Staphylococcus aureus [16]): 2 µg/mL
MIC (Staphylococcus aureus [17]): 4 µg/mL
MIC (Staphylococcus aureus [18]): 2 µg/mL
MIC (Staphylococcus aureus [19]): 4 µg/mL
MIC (Staphylococcus aureus [20]): 8 µg/mL
fractional inhibitory concentration index (FICI) (Staphylococcus aureus [21]): 0.6
fractional inhibitory concentration index (FICI) (Staphylococcus aureus [22]): 0.3
fractional inhibitory concentration index (FICI) (Staphylococcus aureus [23]): 0.1
fractional inhibitory concentration index (FICI) (Staphylococcus aureus [24]): 0.3
fractional inhibitory concentration index (FICI) (Staphylococcus aureus [25]): 0
fractional inhibitory concentration index (FICI) (Staphylococcus aureus [26]): 0.5
fractional inhibitory concentration index (FICI) (Staphylococcus aureus [27]): 0.3
fractional inhibitory concentration index (FICI) (Staphylococcus aureus [28]): 0.3
fractional inhibitory concentration index (FICI) (Staphylococcus aureus [29]): 0.6
fractional inhibitory concentration index (FICI) (Staphylococcus aureus [30]): 0.3
fractional inhibitory concentration index (FICI) (Staphylococcus aureus [31]): 0.1
fractional inhibitory concentration index (FICI) (Staphylococcus aureus [32]): 1
fractional inhibitory concentration index (FICI) (Staphylococcus aureus [33]): 0.1
fractional inhibitory concentration index (FICI) (Staphylococcus aureus [34]): 1.1
fractional inhibitory concentration index (FICI) (Staphylococcus aureus [35]): 1.5
fractional inhibitory concentration index (FICI) (Staphylococcus aureus [36]): 1.5
fractional inhibitory concentration index (FICI) (Staphylococcus aureus [37]): 4
fractional inhibitory concentration index (FICI) (Staphylococcus aureus [38]): 1.3
